Laboratory results from ChEMBL document CHEMBL1125370, “Cardiotonic agents. Synthesis and cardiovascular properties of novel 2-arylbenzimidazoles and azabenzimidazoles” (J Med Chem, 1992).
The source made the active and inactive calls. The rule behind the calls is not given here.

Key:
Canis familiaris [1] = assay: In vivo contractility in anesthetized dog expressed as dose which produced a 50% increase in dP/dt max from the control value.; format: functional; details: Canis lupus familiaris
Cavia porcellus [2] = organism: Cavia porcellus; assay: In vitro inotropic activity expressed as the maximal increase in developed tension in isolated left atria from guinea pig.; format: functional
Method in brief: (§1)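 Isolated left atria preparation. Tension max is the maximal increase in developed tension. Bracketed values give the maximal concentration used, and no effect was recorded up to that concentration. Values are means ± SEM.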

Canis familiaris [3] = assay: In vivo hypotension in anesthetized dog, expressed as the dose of the drug producing a 25% decrease in diastolic arterial pressure (DAP) from control value.; format: functional; details: Canis lupus familiaris, Artery
Cavia porcellus [4] = organism: Cavia porcellus; assay: The compound was tested in vitro for chronotropic activity in isolated right atria from guinea pig; format: functional
Method in brief: (§2)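 Isolated right atria, chronotropic read-out. Rate max is the maximal increase in rate, in beat/min. It comes from three to six experiments and was not calculated when rate max was below 30 beat/min. Bracketed values give the maximal concentration used. Means ± SEM.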

Cavia porcellus [5] = organism: Cavia porcellus; assay: In vitro inotropic activity in isolated left atria from guinea pig.; format: functional; method in brief: as §1
Cavia porcellus [6] = organism: Cavia porcellus; assay: The compound was tested in vitro for chronotropic activity expressed as the maximal increase in beat/min in isolated right atria from guinea pig
Canis familiaris [7] = assay: In vivo contractility in conscious dog expressed as dose which produced a 50% increase in dP/dt max from the control value; format: functional; details: Canis lupus familiaris
Method in brief: (§3)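 Male beagles (12–15 kg) carried a Königsberg transducer implanted in the left ventricle to record dP/dt max and arterial pressure. Drug or placebo was given by gastric tube as a 1% gum arabic suspension. Effects were followed for 5 h.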

Canis familiaris [8] = assay: In vivo contractility in conscious dog expressed as dose which produced a 50% increase in dP/dt max from the control value;No effect up to 1 mg/kg; format: functional, organism-based; design: dose 1 mg/kg; details: Canis lupus familiaris; method in brief: as §3
Cavia porcellus [9] = organism: Cavia porcellus; assay: The compound was tested in vitro for chronotropic activity in isolated right atria from guinea pig;No effect at a maximal concentration of 50 uM; format: functional; method in brief: as §2
Canis familiaris [10] = assay: In vivo hypotension in anesthetized dog expressed as the dose of the drug producing a 25% decrease in DAP from control valueNo effect at a maximal concentration of 50 uM; format: functional; details: Canis lupus familiaris
Cavia porcellus [11] = organism: Cavia porcellus; assay: The compound was tested in vitro for inotropic activity in isolated left atria from guinea pig. No effect at a maximal concentration of 20 uM,; format: functional
Method in brief: (§4)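 Isolated left atria preparation. Tension max is the maximal increase in developed tension. […] EC50 was not calculated when tension max was below 250 mg. Bracketed values give the maximal concentration used, and no effect was recorded up to that concentration. Values are means ± SEM.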

Cavia porcellus [12] = organism: Cavia porcellus; assay: The compound was tested in vitro for inotropic activity expressed as the maximal increase in developed tension. in isolated left atria from guinea pig,No effect at a maximal concentration of 20 uM; format: functional; method in brief: as §4
Cavia porcellus [13] = organism: Cavia porcellus; assay: The compound was tested in vitro for inotropic activity expressed as the maximal increase in developed tension. in isolated left atria from guinea pig;No effect at a maximal concentration of 50 uM; format: functional; method in brief: as §1
Cavia porcellus [14] = organism: Cavia porcellus; assay: The compound was tested in vitro for inotropic activity in isolated left atria from guinea pig;No effect at a maximal concentration of 50 uM,; format: functional; method in brief: as §4
Canis familiaris [15] = assay: In vivo contractility in anesthetized dog expressed as dose which produced a 50% increase in dP/dt max from the control value; format: functional, Canis lupus familiaris

With `O=C1CCC(c2ccc(Nc3ccncc3)cc2)=NN1` [SENAZODAN] the ED50 (Canis familiaris [1]) was 0.009 mg/kg, the Ionotropic activity (Cavia porcellus [2]) was 410 mg and the ED25 (Canis familiaris [3]) was 0.1 mg/kg. For the same compound, the EC50 (Cavia porcellus [4]) was 20 µM, the EC50 (Cavia porcellus [5]) was 34 µM and the Rate max (Cavia porcellus [6]) was 39 beats min-1. The ED50 (Canis familiaris [7]) was 0.1 mg/kg.

`c1cc(-c2nc3c[nH]c(-n4ccnc4)nc-3n2)ccn1` was tested, and the ED50 (Canis familiaris [8]) was “inactive”.

In the case of `c1ccc(-c2nc3cc(-n4ccnc4)ccc3[nH]2)nc1`, the ED50 (Canis familiaris [1]) is reported as greater than 3 mg/kg, the Ionotropic activity (Cavia porcellus [2]) is reported as 170 mg and the EC50 (Cavia porcellus [5]) is reported as greater than 50 µM. The EC50 (Cavia porcellus [9]) was “Not Active” and the ED25 (Canis familiaris [10]) was 3 mg/kg.

For `c1ccc(Nc2ncccc2-c2nc3cc(-n4ccnc4)ccc3[nH]2)cc1`, the EC50 (Cavia porcellus [11]) was “Not Active” and the Ionotropic activity (Cavia porcellus [12]) was “inactive”.

In the case of `COc1cc([S+](C)[O-])ccc1-c1nc2cccnc2[nH]1` (stereo not drawn) [SULMAZOLE], the ED50 (Canis familiaris [1]) is reported as 1 mg/kg, the Ionotropic activity (Cavia porcellus [2]) is reported as 600 mg and the ED25 (Canis familiaris [3]) is reported as 5 mg/kg. It also gave an EC50 (Cavia porcellus [4]) of 100 µM, an EC50 (Cavia porcellus [5]) of 31 µM and a Rate max (Cavia porcellus [6]) of 88 beats min-1. For the same compound, the ED50 (Canis familiaris [7]) was 10 mg/kg.

With `Cc1cc2[nH]c(-c3ccc(-n4ccnc4)cc3)nc2cc1-n1ccnc1.Cl.O` the Ionotropic activity (Cavia porcellus [13]) was “inactive”, the EC50 (Cavia porcellus [14]) was “Not Active” and the ED25 (Canis familiaris [3]) was greater than 3 mg/kg. For the same compound, the Contractility (Canis familiaris [15]) was greater than 3 mg/kg.

Work on `Cc1[nH]c(=O)c(C#N)cc1-c1ccncc1` [MILRINONE] yielded an ED50 (Canis familiaris [1]) of 0.15 mg/kg, an Ionotropic activity (Cavia porcellus [2]) of 580 mg and an ED25 (Canis familiaris [3]) of 1 mg/kg. It also gave an EC50 (Cavia porcellus [4]) of 22 µM, an EC50 (Cavia porcellus [5]) of 4.7 µM and a Rate max (Cavia porcellus [6]) of 70 beats min-1. For the same compound, the ED50 (Canis familiaris [7]) was 2 mg/kg.
